Screens deposited in PubChem BioAssay by several laboratories.
Only some compounds are listed: those with a hit (about 12% of all), similar ones and a draw of the others.
Dynein transport: blocks dynein driven cargo transport along microtubules; 3617.4 mouse cells, GR-EGFP nuclear translocation imaging; test concentration mostly 20 µM; stimulated with dexamethasone, 1 µM; stronger effect = lower value; z-score, hits read low; hit rate 0.47% among 220,000; AID 1381;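 active means plate z-score of nuclear minus cytoplasmic receptor signal below a set negative limit, without overly bright fluorescence or cell loss, cut at about -3.5 in these data, passing the limit was not always enough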;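 further: z-score of nuclear minus cytoplasmic ring GR-EGFP intensity difference per well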
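Buffer or medium – tet-free medium with charcoal-stripped serum · Signal – automated 10x imaging of fixed Hoechst-stained cells · Also added – dexamethasone agonist, 1.0 µM final, for 30 min · Incubation – induction 48 h, compound 1 h, agonist 30 min · Read-out – GR-EGFP nuclear translocation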
Autophagy HCS: modulators of autophagy; MEF GFP-LC3 puncta imaging; test concentration mostly 10 µM; calls only at 10 µM (by protocol); hit rate 0.98% among 190,000; AID 463193;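 active means percentage of spot-positive cells more than 3 SD above its plate mean, without a fluorescence outlier flag or 80% toxicity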
MT stabilize HCS: microtubule stabilizers in HeLa cells; HeLa tubulin immunostaining HCS, 24 h; share of cells brighter than vehicle mean+2SD; % tubulin-high responders, % at 10 µM; hit rate 0.83% among 200,000;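 active means plate Z-score above 3 for both tubulin-high and condensed-nucleus cell shares, with cell loss under 80%, at 10 µM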;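 further: anti alpha tubulin signal scored within the nucleus-defined area of each cell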
CHOP inh: CHOP inhibition in unfolded protein response | CHO-K1 CHOP-promoter luciferase, tunicamycin-induced, 15-18 h | inhibition, % at 10 µM | hit rate 3.8% among 220,000 | AID 2732;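 active means compounds that reduced the stress-induced luciferase reporter signal by more than about 70% of percent inhibition, limit read from the data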
L major viab: Leishmania major promastigote growth inhibition | hit rate 9% among 200,000 | inhibition, % at 10 µM | Leishmania major promastigotes, resazurin fluorescence viability | AID 1063; in the data active means inhibition above about 50%;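 further: promastigotes grown with compound for 44 hours at 28 °C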
bCat nuc transl: alters nuclear translocation of beta-catenin in HeLa cells; immunofluorescence imaging; nuclear translocation activity, % at 5 µM; hit rate 0.3% among 190,000;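 active means nuclear translocation activity above 50% at 5 µM, with a well cell count of 50 or more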;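 further: per-cell ratio of nuclear to cytoplasmic median beta-catenin stain intensity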
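System: Human HeLa cells, endogenous beta-catenin | Compound dosing: 5 µM primary, 0.02–20 µM confirmation | Timing: 24 h compound exposure at 37°C, 5% CO2 | Measured by: Fluorescence imaging of beta-catenin antibody stain plus DAPI | Read-out basis: % activation of per-cell nuclear versus cytoplasmic median beta-catenin signal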
Large screens that a line does not name were inactive.

CC1=CC(=O)c2c(O)ccc(O)c2C1=O	Dynein transport -3.93, CHOP inh 105.8, L major viab 97.6
Cc1cc(C)c(OCC(=O)N/N=C/c2ccc3c(c2)OCO3)c(C)c1	MT stabilize HCS 26, CHOP inh 73
COc1ccc(-n2nnnc2SCC(=O)Nc2ccccc2N2CCOCC2)cc1OC	L major viab 92.7
CCOc1ccc(CNc2cccc(SC)c2)cc1	CHOP inh 86.9
CCOC(=O)COc1cccc2c(=O)n(CC(=O)NCc3ccccc3)ccc12	bCat nuc transl 56 (no result: Autophagy HCS, MT stabilize HCS, L major viab)
CN1CCN(NC(=O)CSc2ccc(Cl)cc2Cl)CC1	none
CCN(CC)S(=O)(=O)c1cccc(N=NC2=C(O)CCCC2=O)c1	L major viab 61
CN(C)c1nc(OCCNC(=O)COc2ccc(Cl)cc2Cl)nc(N2CCOCC2)n1	none
COc1ccc(CN2CCn3nc(C(=O)NC4CC4)cc3C2=O)cc1	none
CCNc1nc(NCC)nc(Oc2ccc(OCC)nn2)n1	none
O=C(COC(=O)C1CCCCC1)Nc1cc([N+](=O)[O-])ccc1F	none (no result: bCat nuc transl)
CC(=O)NC(c1ccco1)c1ccc2cccnc2c1O (stereo not given)	L major viab 98 (no result: CHOP inh, bCat nuc transl)
CCc1ccc(S(=O)(=O)/N=C2\C=CC(=O)c3ccccc32)cc1	L major viab 93
O=C(N/N=C\c1ccc(Cl)cc1Cl)c1sccc1-n1cccc1	L major viab 100 (no result: bCat nuc transl)
O=C(COC(=O)c1ccc(Cl)nc1)Nc1ncc(Cl)cc1Cl	none
CC1CCN(C(=S)c2cn(Cc3cccc(F)c3)c3ccccc23)CC1	L major viab 67 (no result: bCat nuc transl)
O=[N+]([O-])c1c(NCCO)cc(N2CCC3(CC2)OCCO3)c2nonc12	none
CC(C)(C)NC(=O)C(c1ccncc1)N(Cc1ccc(F)cc1)C(=O)c1ccc(-c2ccccc2)[nH]1 (stereo not given)	L major viab 99
CC(=O)CSc1nc(C(F)(F)F)cc(=O)n1-c1ccccc1	none (no result: Dynein transport)
O=C(NCC1OCCc2ccccc21)c1ccc(NC(=O)c2ccccc2Cl)cc1 (stereo not given)	none
Cc1ccccc1Nc1scc(-c2ccc(Cl)cc2)[n+]1-c1ccccc1C	none
COc1ccc(CN(C(=O)c2nsc(Cl)c2Cl)C(C(=O)NC2CCCC2)c2ccc(OC)cc2)cc1 (stereo not given)	none
CSc1nc(N)nc(SCC(=O)c2ccccc2)c1C#N	Autophagy HCS active
CC(=O)Nc1cccc(C(=O)N/N=C/c2ccccc2F)c1	L major viab 83
COc1ccc(C2CCCN2C(=S)Nc2ccc(C)cc2Cl)cc1OC (stereo not given)	none
CCN(CC)C(=O)COC(=O)c1ccc(C)c(NC(=O)c2ccco2)c1	none
O=C(CSc1nnc(-c2ccccc2)c(-c2ccccc2)n1)Nc1ccc(Br)cn1	L major viab 66
C=CCc1ccc(OCCCCNC(C)CC)c(OC)c1 (stereo not given)	L major viab 90
Clc1ccc(C2=Nn3c(nnc3-c3n[nH]c4c3CCC4)SC2)cc1	Autophagy HCS active, MT stabilize HCS 32, L major viab 58 (no result: CHOP inh)
COc1ccc2c(c1)c1nc3ccccc3nc1n2CCCN1C(=O)c2ccccc2C1=O	none
Cc1ccc(-n2cc(CNCCn3nc(C)cc3C)c(-c3ccc(F)cc3)n2)cc1	L major viab 63
O=C1CN(C(=O)COc2ccc(Br)cc2Br)c2ccccc2N1	none
O=C(CSc1cccc[n+]1[O-])Nc1cccc(Oc2ccccc2)c1	none
Cn1c(SCc2cccc(Cl)c2)nc(C(F)(F)F)cc1=O	CHOP inh 84
CC(C)(C)NC(=O)C(c1ccc(F)cc1)N(CCc1ccccc1)C(=O)c1ccn[nH]1 (stereo not given)	none
Cc1cccc(S(=O)(=O)c2c(N)n(/N=C/c3ccccc3)c3nc4ccccc4nc23)c1	none (no result: bCat nuc transl)
CCOC(=O)c1cc2c(ccn2C)n1Cc1cc(C)ccc1C	CHOP inh 90, L major viab 93
O=C(CN1CCC(n2nnc3cc(C(F)(F)F)ccc32)CC1)N1CCc2ccccc21	L major viab 56
COc1ccc2oc(C(=O)OCC(=O)/C(C#N)=C(\C)N)c(C)c2c1	none
CCCC(=O)Nc1nnc(SCC)s1	L major viab 69.8
Cn1c(SCC(=O)NNC(=O)Cc2ccccc2)nc2ccccc2c1=O	none
O=C(NC1CCCCC1)C(c1ccc(F)cc1)N(CCN1CCOCC1)C(=O)c1ccc(-c2ccccc2)[nH]1 (stereo not given)	CHOP inh 73
Cc1ccc(CNC(=O)CNC(=S)N(Cc2ccccc2)Cc2ccccc2F)cc1	Autophagy HCS active
CC(C)CCn1c(O)c(N=NC(=O)Cn2ccc(C(F)(F)F)n2)c2ccccc21	L major viab 52.1
CCOC(=O)CCC(=O)NNC(=O)COc1ccc(C(C)C)cc1Br	none
CCOc1ccccc1N1CCN(C(=O)CCCc2nc3ccccc3s2)CC1	none
O=C1N/C(=C\c2nc3ccccc3s2)c2ccccc21	none (no result: Autophagy HCS, MT stabilize HCS, L major viab)
Cc1nc2ccc(C(=O)O)cc2c2c1CC(C)S2 (stereo not given)	none
OC(CN1CCN(Cc2ccccc2)CC1)Cn1c2ccccc2c2ccccc21 (stereo not given)	L major viab 81
Cc1ccc(Sc2ccc(C(=O)NC(C)C)cc2[N+](=O)[O-])cc1	none
O=C(Nc1ncc(Cc2ccc(C(F)(F)F)cc2)s1)c1ccc(-c2cccc([N+](=O)[O-])c2)o1	L major viab 90
Cc1ccnc(SCCn2c(N3CC(C)CC(C)C3)nc3c2c(=O)n(C)c(=O)n3C)n1 (stereo not given)	L major viab 58
CC(=O)NCCNC(=O)c1ccc(Sc2ccccc2)c([N+](=O)[O-])c1	none
CCOc1ccccc1NC(=O)c1ccccc1-c1nc(-c2ccccc2)no1	MT stabilize HCS 32
CCOc1ccccc1N=CC1=C(O)CC(c2ccccc2)CC1=O (stereo not given)	none
Oc1ccccc1C(Nc1nccs1)c1ccc2cccnc2c1O (stereo not given)	CHOP inh 71 (no result: Autophagy HCS, MT stabilize HCS, L major viab)
O=C(O)C1=C[C@H](c2cccs2)C[C@H](OCc2ccc(CO)cc2)O1	none (no result: Autophagy HCS, MT stabilize HCS, L major viab)
Fc1ccc(COc2ccc(/C=N/n3cnnc3)cc2)cc1	none
CN(Cc1ccccc1)CC(O)COc1ccc(CNCc2ccc(Cl)s2)cc1 (stereo not given)	L major viab 98
O=C(NCc1ccco1)/C(=C\c1cccs1)NC(=O)c1ccco1	none
Cc1c(C(=O)NNC(=S)Nc2cccc(Cl)c2)nnn1-c1ccccc1	none (no result: bCat nuc transl)
CCC(=O)n1nc(-c2ccc(Cl)cc2)nc1NCc1ccccc1	Autophagy HCS active (no result: bCat nuc transl)
COc1ccc(-c2ccnc(-c3ccc(OCCCF)cc3)n2)cc1	CHOP inh 71
Cc1cc(C(=O)OC(C(=O)Nc2cccc(C(F)(F)F)c2)c2ccccc2)c(C)o1 (stereo not given)	CHOP inh 83
CCCCNS(=O)(=O)c1ccc2nc(SCC(N)=O)[nH]c2c1	none (no result: Autophagy HCS, MT stabilize HCS, L major viab)
